# T cruzi inh – blocks replication of Trypanosoma cruzi | AID 1885 | T. cruzi beta-gal in NIH3T3, luminescence, 90 h | inhibition, % (concentration not given with the values) | 300,000 tested, 1.4% active;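 active = mean inhibition across valid replicates above about 55%, limit read from the data; inconclusive = mean below that limit but half or more replicates reach it; inactive = mean below it, under half of replicates reach it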;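 note: signal also drops with host cell toxicity which is not excluded here; higher percent means less beta-gal luminescence so fewer parasites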
#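 Read-out: Parasite load inhibition, % | Test system: Mouse NIH/3T3 fibroblasts infected with β-gal-expressing T. cruzi Tulahuen C4 | Amount: 5,000 cells/well | Medium: DMEM, 2% fetal bovine serum | Signal: GalScreen β-gal luminescence, detergent lysis, 60 min | Timing: 3 h attach, ≥90 h co-culture | Also added: Tulahuen C4 trypomastigotes, 5000/well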
# pCIP destab – compounds decreasing mouse p/CIP protein stability. Q05BA5. F442A p/CIP-EGFP cells, EGFP fluorescence, 16 h. AID 1984. decrease of EGFP signal, % at 10 µM. 290,000 tested, 0.01% active;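 active = EGFP signal decrease of at least 30% at 10 µM or well 3 SD below plate mean, unless failing retest; inactive = the rest, including hits failing retest or dose response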
# AI-2 QS modul – modulates the Vibrio harveyi AI-2 quorum sensing system; Vibrio harveyi JMH597 AI-2 luminescence/OD600 ratio, 9 h; active compounds read low; strain lacks LuxN and CqsS sensors; 0 = neutral-control median; activity change, % at 7.5 µM; 300,000 tested, 0.4% active; AID 2094; in the data active = activity change below about -75%, passing the limit was not always enough; inconclusive = no clear call, values can overlap the other calls;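 note: luminescence divided by OD600 gain over 9 h not by final OD600 alone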
# PP1 inh – PP1-alpha (human) inhibition in PP5 counter-screen. purified PP1alpha, OMFP fluorescence. 320,000 tested, 0.9% active. AID 2235. inhibition, % at 6.7 µM. P62136;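 active = inhibition above the mean inhibition of all tested compounds plus 3 SD, computed separately for each screening campaign, cut at about 15% in these data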
# Target sequence (P62136 whole entry, looked up): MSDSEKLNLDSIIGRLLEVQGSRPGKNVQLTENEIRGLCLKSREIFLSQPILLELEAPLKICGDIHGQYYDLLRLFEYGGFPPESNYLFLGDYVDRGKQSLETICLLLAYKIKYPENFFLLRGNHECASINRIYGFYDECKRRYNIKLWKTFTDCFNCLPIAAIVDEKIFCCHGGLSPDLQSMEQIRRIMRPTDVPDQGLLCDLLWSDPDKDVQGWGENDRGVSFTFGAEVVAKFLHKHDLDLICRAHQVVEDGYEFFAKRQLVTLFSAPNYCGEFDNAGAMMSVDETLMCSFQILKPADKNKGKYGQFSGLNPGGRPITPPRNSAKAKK
# UBC13 polyUb – blocks human UBC13 polyubiquitin chain formation. AID 485273. inhibition, % at 20 µM. TR-FRET. 330,000 tested, 0.47% active; in the data active = inhibition above about 45%, passing the limit was not always enough; inconclusive = no clear call, values can overlap the other calls
# Casp3 UBC13 ctr – caspase-3 inhibition (UBC13 counter-screen); shares compounds with UBC13 polyUb; Recombinant caspase-3, Caspase-Glo 3/7 luminescence, 60 min; inhibition, % at 20 µM; 1,400 tested, 4% active; AID 488856;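 active = mean inhibition across replicates above about 26%, limit read from the data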
# Target sequence (P42574 whole entry, looked up): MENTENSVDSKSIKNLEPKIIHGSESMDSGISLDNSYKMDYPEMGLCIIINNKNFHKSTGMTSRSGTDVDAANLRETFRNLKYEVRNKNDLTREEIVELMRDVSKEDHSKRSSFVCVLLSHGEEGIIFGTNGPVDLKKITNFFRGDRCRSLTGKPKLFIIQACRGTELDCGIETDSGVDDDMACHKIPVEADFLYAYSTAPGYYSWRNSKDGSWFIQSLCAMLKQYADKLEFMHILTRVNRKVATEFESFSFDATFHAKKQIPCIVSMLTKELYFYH
# UBC13 conf – confirmation of human UBC13 polyubiquitin inhibitors; shares compounds with UBC13 polyUb; UBC13 polyubiquitination, TR-FRET, biochemical; inhibition, % at 10 µM; 1,400 tested, 68% active; in the data active = inhibition above about 45%; inconclusive = no clear call, values can overlap the other calls
# Hits are given with their value; i = inactive; ? = inconclusive; nt = no result given. This is a sample that favours compounds with a hit; in the whole collection about 2.8% have one here.
SMILES,T cruzi inh,pCIP destab,AI-2 QS modul,PP1 inh,UBC13 polyUb,Casp3 UBC13 ctr,UBC13 conf
CC(=O)Nc1cccc(NC(=O)CSc2ncc(C(=O)Nc3ccccc3)c(=O)n2C)c1,i,nt,i,i,82,95,86
CCCc1cc(=O)oc2c3c(cc(OCC(=O)N[C@@H](C)C(=O)O)c12)OC(C)(C)CC3,i,i,i,i,i,nt,nt
COc1cccc(-c2cc(C(=O)N3CCN(C(=O)c4ccco4)CC3)on2)c1,i,i,i,i,i,nt,nt
CC(=O)Nc1ccc(NC(=O)CSc2ncc(C(=O)Nc3ccc(F)cc3)c(=O)n2C)cc1,i,nt,i,i,71,98,62
CC(C)(C)c1ccc(C(=O)NCCCN2CCN(CCCNC(=O)c3ccc(C(C)(C)C)cc3)CC2)cc1,i,i,i,i,66,i,74
Cc1ccc(S(=O)(=O)N(C)C)cc1NC(=O)COC(=O)C1CC(=O)N(c2ccc3c(c2)OCCO3)C1 (stereo unspecified),i,nt,i,i,i,nt,nt
CCOc1ccccc1-c1nc(C(N)=O)c2[nH]c(=O)n(-c3ccc(F)cc3)c2n1,i,i,i,i,65,i,i
COCCCNC(=O)Cc1ccc(S(=O)(=O)N2CCOCC2)s1,nt,nt,nt,i,i,nt,nt
CCCCCc1cc(=O)oc2c(C(CCN(CC)CC)c3ccc(OC)cc3)c(OC)cc(OC)c12 (stereo unspecified),i,i,i,i,82.8,i,76.2
CCN(CC)CCC(c1ccc(N(C)C)cc1)c1c(OC)cc(OC)c2ccc(=O)oc12 (stereo unspecified),i,i,i,i,i,nt,nt
CCOC(=O)CSc1nc(C(C)(C)C)cc(C(F)(F)F)c1C#N,i,i,i,i,47,i,i
CCC1(c2ccccc2)NC(=O)N(CC(=O)Nc2cc(Cl)ccc2N2CCN(C)CC2)C1=O (stereo unspecified),nt,nt,nt,i,87,i,66
Cn1nc(N)c2c(-c3ccc(Cl)cc3)c(C#N)c(N)nc21,i,i,i,i,72,i,73
CCOC(=O)c1c(C)[nH]c(C(=O)OCC(=O)NC2(C#N)CCCCC2)c1C,i,nt,i,i,i,nt,nt
COc1ccc(C(=O)Nc2ccccc2C(=O)Nc2ccncc2)cc1,?,i,i,i,i,nt,nt
Cc1ccc(/C=N/Nc2cn[nH]c(=O)n2)o1,i,i,i,i,i,nt,nt
O=C(CCCn1c(=S)[nH]c2ccsc2c1=O)NCCc1ccccc1,i,i,i,i,55.6,i,?
N#Cc1ccccc1NCC(=O)N1CCN(S(=O)(=O)c2ccccc2)CC1,nt,nt,nt,i,i,nt,nt
CC1CC(C)CN(CCCNC(=O)c2cc3c(s2)-c2ccccc2OC3)C1 (stereo unspecified),i,i,i,i,45,i,55
CN(C)CCCNC(=O)c1ccc(-c2nc(-c3ccc(Cl)cc3)cs2)cc1,65,i,i,i,54,i,68
NC(N)=N/N=C/c1ccc(OCc2ccccc2)cc1,71,i,i,i,50,i,53
CC(N=C1NC(C)(C)Cc2ccccc21)C(=O)O (stereo unspecified),i,i,i,i,i,nt,nt
CCC[C@@H](CN1CCC[C@H]1CN1C(N)=NC[C@@H]1Cc1ccccc1)N1C[C@@H](Cc2ccccc2)N(CCc2ccc(Cl)c(Cl)c2)C1=N,nt,nt,nt,nt,75,i,77
COc1cc(/C=N/NC(=O)c2sc(N)c(C#N)c2C)ccc1O,i,i,i,i,51,i,56
COCCNC(=O)C1CCC(Cn2c(=S)[nH]c3ccccc3c2=O)CC1 (stereo unspecified),i,i,i,i,i,nt,nt
SMILES,T cruzi inh,pCIP destab,AI-2 QS modul,PP1 inh,UBC13 polyUb,Casp3 UBC13 ctr,UBC13 conf
CN(C)c1ccc(C2(c3ccc(N(C)C)cc3)OC(=O)c3cc(N)ccc32)cc1,i,i,i,i,i,nt,nt
CCCN1CCN(CCCNC(=O)c2cc3c(s2)-c2ccccc2OC3)CC1,i,i,i,i,i,nt,nt
Cc1c(CCOC(=O)c2ccccc2)sc[n+]1CC(=O)c1ccc(Br)cc1,i,i,i,i,i,nt,nt
CCC[C@@H](CN1CCC[C@H]1CN1C(N)=NC[C@@H]1Cc1ccccc1)N1C[C@@H]([C@H](C)CC)N(CCc2ccc(Cl)c(Cl)c2)C1=N,nt,nt,nt,nt,74,i,74
CCCC[C@@H]1C=C(C(=O)O)[C@H](c2ccc(C#N)cc2)N1S(=O)(=O)c1ccc(C)cc1,nt,nt,nt,nt,i,nt,nt
CN(C)CCCNC(=O)c1ccc(-c2cc(O)c3ncccc3c2)cc1,nt,nt,nt,nt,112,i,118
O=C1Nc2cc(C(=O)NCCCN3CCOCC3)ccc2S/C1=C/c1cccc(Cl)c1,i,i,i,i,57,i,72
COc1ccc(N(CC(=O)N2CCCCC2)S(=O)(=O)c2ccccc2)c(OC)c1,i,i,i,i,i,nt,nt
Cc1ccc(S(=O)(=O)n2cc(C=O)c3ccccc32)cc1,i,i,i,i,83,i,85
O=C(COC(=O)c1ccncc1)Nc1cc(S(=O)(=O)N2CCOCC2)ccc1Cl,nt,nt,nt,i,i,nt,nt
COc1ccc(NC(=O)CSc2nc3ccsc3c(=O)n2CCCCCC(=O)O)cc1,i,i,i,i,61.6,i,78.6
CN1Cc2c(N3CCOCC3)nc3sc(C(=O)c4ccc(Br)cc4)c(N)c3c2CC1(C)C,i,i,i,i,51,i,85
Cc1ccc(-c2csc(NC(=O)CSc3nc4ccccc4c(=O)n3CCCN(C)C)n2)cc1,i,i,i,i,89,i,94
COc1ccccc1C(=O)NCC(=O)NC(C)c1ccc(-n2ccnc2)cc1 (stereo unspecified),i,i,i,i,i,nt,nt
O=C(NC1CCCCC1)N(Cc1cc2cc3c(cc2[nH]c1=O)OCCO3)C1CCCCC1,i,i,nt,i,i,nt,nt
CCN(CC)CCOC(=O)c1ccc(NC(=O)c2cn(-c3ccccc3)nc2-c2cccs2)cc1,nt,i,nt,nt,96,i,111
CN(C)c1ccc(CNC(=O)CCc2ccc(S(=O)(=O)N3CCCCCC3)cc2)cc1,nt,nt,nt,nt,i,nt,nt
Cc1ccc(-c2nc3ccccc3c(=O)n2CCCN2CCOCC2)cc1,i,i,i,i,i,nt,nt
CC1CN(C(=O)COC(=O)c2cc(=O)c3ccccc3o2)CC(C)O1 (stereo unspecified),i,i,i,i,i,nt,nt
COc1ccccc1CNc1cc(C)ccn1,i,i,i,i,i,nt,nt
COc1ccc(CCN(/C=C2\Sc3ccccc3C2=O)C(C)=O)cc1OC,i,i,i,i,51.8,i,i
COc1cc(NC(=S)NCCN2CCOCC2)cc(OC)c1OC,i,i,i,i,61,i,i
NS(=O)(=O)c1ccc(CCNC(=O)c2cc(-c3ccco3)nc3ccccc23)cc1,nt,nt,nt,i,51,i,i
Cc1ccc(S(=O)(=O)NCC(=O)NCC(=O)OCC(=O)N2CC(=O)Nc3ccccc32)cc1C,i,i,i,i,i,nt,nt

# Screening data (PubChem BioAssay)
